Measurements collected from several papers.
Lines come from different studies, so protocols differ.
Target: Death-associated protein kinase 1 (DAPK1, Homo sapiens, UniProt P53355)

SMILES	read-out	action	method	concentration	quantity	result
Nc1ncc(-c2nc(N3CCOCC3)nc(N3CCOCC3)n2)c(C(F)F)n1	binding	–	competition with immobilised ligand	10 µM	remaining binding	94%
Cn1cncc1[C@](O)(COc1ccc(C#N)cc1-c1ccc(OC(F)(F)F)cc1)c1ccc(C#N)cc1	cell-free assay	–	competition with immobilised ligand	1 µM	remaining binding	84%
CC(C)(C)c1cc(C=C(C#N)C#N)cc(Br)c1O	enzyme activity	inhibitor	–	0.5 µM	remaining activity	85.9%
COc1cc(Nc2ncc(F)c(Nc3ccc4c(n3)NC(=O)C(C)(C)O4)n2)cc(OC)c1OC	binding	–	competition with immobilised ligand	10 µM	inhibition	97%
COc1ncccc1-c1cnn2ccc(N3CCN(C(=O)OC(C)C)CC3)nc12	binding	–	competition with immobilised ligand	1 µM	remaining binding	82%
Cn1cc(-c2cc(F)cc(N3CCn4c(cc5c4CCCC5)C3=O)c2CO)cc(Nc2ccc(N3CCN(C4COC4)CC3)cn2)c1=O	enzyme activity	inhibitor	–	0.1 µM	inhibition	8%
Cc1nn(C)cc1-c1nc2c(N3CCN(Cc4ccc(Cl)cc4)CC3)c(Cl)cnc2[nH]1	binding	–	competition with immobilised ligand	1 µM	remaining binding	80%
Cn1cc(-c2cccc(N3CCc4c(sc5c4CC(C)(C)C5)C3=O)c2CO)cc(Nc2ccncn2)c1=O	enzyme activity	inhibitor	–	1 µM	inhibition	1%
O=c1[nH]c2ccccc2n1C1CCN(Cc2ccc(-c3[nH]c4cc5ncnc5cc4nc3-c3ccccc3)cc2)CC1	cell-free assay	–	–	0.5 µM	remaining signal	82.9%
